# Results taken from paper PMC10839117 (Cell chemical biology, 2023).
# “Also recorded” adds a separate entry of the source. Primed or numbered codes have the meaning given here. Where no end group is shown, it is not given here. [ ]: non-standard residue; d: D form. two‑PEG linker = not defined here; YHJ1039 = not defined here; PEG2′ = two-PEG linker
# T1: KLHDC2 (Homo sapiens, UniProt Q9Y2U9)
# T1 sequence (Q9Y2U9 1-362): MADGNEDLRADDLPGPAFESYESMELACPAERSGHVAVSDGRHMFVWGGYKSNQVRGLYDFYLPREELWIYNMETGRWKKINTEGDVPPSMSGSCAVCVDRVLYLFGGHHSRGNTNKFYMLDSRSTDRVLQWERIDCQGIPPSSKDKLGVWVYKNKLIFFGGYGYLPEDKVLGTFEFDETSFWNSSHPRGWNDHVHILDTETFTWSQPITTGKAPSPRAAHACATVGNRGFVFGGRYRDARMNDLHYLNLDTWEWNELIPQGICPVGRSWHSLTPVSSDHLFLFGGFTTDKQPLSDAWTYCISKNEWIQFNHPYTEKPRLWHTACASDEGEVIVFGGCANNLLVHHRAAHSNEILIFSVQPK
# T2: NEK9 (Homo sapiens, UniProt Q8TD19)
# T2 sequence (Q8TD19 1-979): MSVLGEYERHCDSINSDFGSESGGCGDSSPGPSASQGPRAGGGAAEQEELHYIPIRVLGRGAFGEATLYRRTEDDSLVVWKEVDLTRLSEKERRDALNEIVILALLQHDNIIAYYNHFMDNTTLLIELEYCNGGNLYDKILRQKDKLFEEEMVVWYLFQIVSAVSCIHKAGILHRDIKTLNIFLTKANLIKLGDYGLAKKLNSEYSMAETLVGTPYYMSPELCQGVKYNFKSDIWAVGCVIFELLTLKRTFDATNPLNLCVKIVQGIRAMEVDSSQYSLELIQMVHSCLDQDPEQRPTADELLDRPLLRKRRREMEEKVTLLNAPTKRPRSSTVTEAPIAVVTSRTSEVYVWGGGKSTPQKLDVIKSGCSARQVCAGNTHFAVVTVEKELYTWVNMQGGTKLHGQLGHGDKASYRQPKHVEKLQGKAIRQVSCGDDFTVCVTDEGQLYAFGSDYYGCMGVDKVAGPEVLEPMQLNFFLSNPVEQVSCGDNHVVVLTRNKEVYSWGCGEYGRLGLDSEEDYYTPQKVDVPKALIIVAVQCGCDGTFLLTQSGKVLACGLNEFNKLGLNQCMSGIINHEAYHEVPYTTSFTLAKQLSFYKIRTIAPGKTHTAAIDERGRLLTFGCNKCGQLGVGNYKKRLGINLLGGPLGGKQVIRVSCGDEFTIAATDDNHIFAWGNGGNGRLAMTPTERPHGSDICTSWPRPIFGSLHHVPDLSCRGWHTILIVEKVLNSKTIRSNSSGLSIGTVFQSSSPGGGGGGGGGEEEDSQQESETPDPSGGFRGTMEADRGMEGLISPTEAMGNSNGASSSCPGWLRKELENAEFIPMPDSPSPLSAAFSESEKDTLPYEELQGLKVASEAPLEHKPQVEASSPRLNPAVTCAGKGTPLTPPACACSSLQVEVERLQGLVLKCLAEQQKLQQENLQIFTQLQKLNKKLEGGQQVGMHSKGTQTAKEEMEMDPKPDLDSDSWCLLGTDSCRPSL
# T3: His6-GST-KLHDC2 (residues 1-362, propellor domain, lacking the autoinhibitory C-terminus) (UniProt Q9Y2U9 1-362)
# T3 sequence (looked up): T1 sequence (Q9Y2U9 1-362)
# How the values were obtained:
# [1] = cited from earlier work
# [2] = system: NEK9, FAK, CDK4, CDK6, and WEE1; assay: Kinase degradation by Western blotting, MOLM-14 cells; type: cell-based, human; conditions: 24 hours; for kinase degradation activity compared between compounds: Western blot, DB0614 comparison at 1 μM
# [3] = system: MOLM-14 cells; assay: Cell proliferation assay; type: cell-based, human
# In short: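 MOLM-14 cells were plated at low density and treated in triplicate or quadruplicate with DMSO-balanced test compound, with or without MLN4924. After 72 h, CellTiter-Glo was added for 10–15 min at room temperature and luminescence was read. Signal was normalised to DMSO-only wells, or to DMSO plus MLN4924 at the matching MLN4924 concentration.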
# [4] = target: T1, KLHDC2; assay: TR-FRET binding assay, KLHDC2
# [5] = target: FAK (Homo sapiens, UniProt Q05397); assay: Kinase degradation by Western blotting, FAK; type: cell-based; conditions: read-out: DC50 FAK, MOLM-14 cells, 24 hours
# In short: (§1)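 MOLM-14 cells (RPMI-1640, 10% FBS, 37°C, 5% CO2) were exposed to test compound for 24 h. Cells were washed in PBS, lysed with protease inhibitors, and equal protein was boiled in SDS sample buffer. Blots were blocked for at least 1 h in TBST/5% milk, then probed with kinase antibodies at 1:1,000 and HRP secondaries at 1:10,000. DC50 was taken from quantitative Western blotting.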
# [6] = target: WEE1 (Homo sapiens, UniProt P30291); assay: Kinase degradation by Western blotting, WEE1; type: cell-based; conditions: MOLM-14 cells
# In short: as §1
# [7] = target: T2, NEK9; assay: Kinase degradation by Western blotting, NEK9; type: cell-based; conditions: read-out: DC50 NEK9, MOLM-14 cells, 24 hours
# In short: as §1
# [8] = target: T4, CDK4 (Homo sapiens, UniProt P11802); assay: Kinase degradation by Western blotting, CDK4; type: cell-based; conditions: MOLM-14 cells
# In short: as §1
# [9] = target: WEE1 kinase domain (residues 290-576) (Homo sapiens, UniProt P30291); assay: HiBiT degradation assay, WEE1 kinase domain; type: cell-based
# In short: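 Pooled selected cells, checked for kinase expression by lytic HiBiT, grown with 10% FBS and 1% penicillin-streptomycin at 37°C, 5% CO2. Cells were dispensed and treated in triplicate or quadruplicate with DMSO balanced, then lysed for HiBiT luminescence after 6 h. For the MLN4924 arm, cells were pretreated 2 h with 1 μM MLN4924. HiBiT signal was normalized to CellTiter-Glo viability per matching condition and to DMSO.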
# [10] = system: WEE1 and CDK4 RNA; assay: RT-PCR of WEE1 and CDK4 RNA; type: cell-based, human; conditions: MOLM-14 cells, 1 μM, 24 hours
# [11] = target: WEE1-nanoluciferase fusion protein (Homo sapiens, UniProt P30291); assay: WEE1 cellular engagement assay; type: cell-based; conditions: nano-BRET, HEK-293T cells, one hour
# In short: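 HEK-293T cells were transiently transfected with a WEE1-nanoluciferase plasmid. The next day they were replated at 8,000 cells/well in phenol red-free DMEM with 4% FBS, together with K-5 tracer and 2 μM MLN4924. After 1 h, DMSO-normalised test compound was added. One hour later, nano-BRET detection reagent was added. The BRET ratio (610/450 nm) was normalised to DMSO wells.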
# [12] = target: T4, CDK4; assay: HiBiT degradation assay, CDK4; type: cell-based
# In short: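 MOLM-14 cells were lentivirally transduced with HiBiT-tagged kinase (GSGS linker, EF1a promoter) and pooled after 1 μg/ml puromycin selection. Cells were pretreated for 2 h with 1 μM MLN4924, then treated with test compound for 6 h in triplicate or quadruplicate. Lytic HiBiT luminescence was normalised to the matching CellTiter-Glo viability signal and to DMSO for each treatment.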
# [13] = target: CDK6 (Homo sapiens, UniProt Q00534); assay: Kinase degradation by Western blotting, CDK6; type: cell-based; conditions: read-out: DC50 CDK6, MOLM-14 cells, 24 hours
# In short: as §1
# [14] = target: KLHDC2-WEE1 (Homo sapiens, UniProt P30291+Q9Y2U9); assay: GST pulldown assay with purified KLHDC2 and WEE1 proteins; type: binding
# In short: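 Purified proteins were His6-GST-KLHDC2 (propeller domain, residues 1-362, lacking the autoinhibitory C-terminus; E. coli-expressed) and the WEE1 kinase domain with its tag removed by TEV. They were incubated with DMSO or test compound for 1 h on ice in 20 mM Tris-HCl pH 8.5, 150 mM NaCl, 1 mM TCEP, 0.05% NP-40 substitute. Glutathione-agarose was added for 1 h at 4°C, followed by three washes. Bound material was analysed by SDS-PAGE.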
# [15] = system: WEE1 and CDK4; assay: Kinase degradation by Western blotting in a panel of cancer cell lines; type: cell-based, human; conditions: 1 μM
# In short: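 Cancer cell lines were grown in RPMI-1640 (MOLM-14, MV-4-11, MOLT-4, DLD1, K562, SW480, MDA-MB-231, MCF7), EMEM (Detroit 551) or DMEM (GIST-T1, Hs27), each with 10% FBS and 1% pen-strep at 37°C, 5% CO2. Cells were treated with test compound, washed in PBS and lysed with protease inhibitors. Equal protein was blotted; membranes were blocked in TBST/5% milk, then probed with primaries at 1:1,000 and HRP secondaries at 1:10,000.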
# [16] = target: T3, His6-GST-KLHDC2 (residues 1-362, …); assay: AlphaScreen or HTRF
# [17] = 1 μM MLN4924 two hours, then six-hour experiment
# T4 sequence (P11802 whole entry): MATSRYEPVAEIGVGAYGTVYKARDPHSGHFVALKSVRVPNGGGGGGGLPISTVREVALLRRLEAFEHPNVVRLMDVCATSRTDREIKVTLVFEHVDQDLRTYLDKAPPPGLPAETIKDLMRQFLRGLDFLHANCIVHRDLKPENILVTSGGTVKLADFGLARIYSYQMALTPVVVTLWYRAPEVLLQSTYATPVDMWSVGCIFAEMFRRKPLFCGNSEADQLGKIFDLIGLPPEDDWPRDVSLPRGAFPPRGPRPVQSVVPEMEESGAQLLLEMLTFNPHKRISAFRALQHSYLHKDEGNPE
# WEE1 kinase domain (residues 290-576), sequence (P30291 290-576): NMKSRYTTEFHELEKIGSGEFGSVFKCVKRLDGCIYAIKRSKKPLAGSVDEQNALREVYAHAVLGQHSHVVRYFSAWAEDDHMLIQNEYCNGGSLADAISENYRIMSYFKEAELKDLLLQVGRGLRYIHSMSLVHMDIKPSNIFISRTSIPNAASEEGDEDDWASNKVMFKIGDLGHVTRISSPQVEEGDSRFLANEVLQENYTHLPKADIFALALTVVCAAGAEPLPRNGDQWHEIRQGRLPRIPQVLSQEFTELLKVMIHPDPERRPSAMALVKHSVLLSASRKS
# WEE1, sequence (P30291 whole entry): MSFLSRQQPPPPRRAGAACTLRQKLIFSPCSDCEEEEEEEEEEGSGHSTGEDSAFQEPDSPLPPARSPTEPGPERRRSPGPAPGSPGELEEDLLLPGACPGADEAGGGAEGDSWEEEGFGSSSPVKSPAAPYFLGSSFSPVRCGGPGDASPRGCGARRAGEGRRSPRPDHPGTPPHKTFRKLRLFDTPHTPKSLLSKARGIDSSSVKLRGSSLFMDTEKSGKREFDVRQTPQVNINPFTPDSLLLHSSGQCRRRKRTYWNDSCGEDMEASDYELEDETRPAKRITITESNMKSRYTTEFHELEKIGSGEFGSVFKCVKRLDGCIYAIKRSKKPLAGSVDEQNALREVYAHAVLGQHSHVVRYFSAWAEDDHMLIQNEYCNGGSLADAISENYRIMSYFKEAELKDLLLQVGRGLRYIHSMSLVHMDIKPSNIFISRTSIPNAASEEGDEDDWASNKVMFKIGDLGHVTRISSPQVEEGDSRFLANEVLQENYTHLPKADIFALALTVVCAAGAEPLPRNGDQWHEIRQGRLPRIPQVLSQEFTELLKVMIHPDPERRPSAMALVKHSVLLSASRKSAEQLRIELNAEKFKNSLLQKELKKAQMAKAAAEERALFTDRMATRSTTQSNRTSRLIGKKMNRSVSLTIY
# WEE1-nanoluciferase fusion protein, sequence (P30291 whole entry, the tested form may be a part): as the sequence (P30291 whole entry) above
# FAK, sequence (Q05397 whole entry): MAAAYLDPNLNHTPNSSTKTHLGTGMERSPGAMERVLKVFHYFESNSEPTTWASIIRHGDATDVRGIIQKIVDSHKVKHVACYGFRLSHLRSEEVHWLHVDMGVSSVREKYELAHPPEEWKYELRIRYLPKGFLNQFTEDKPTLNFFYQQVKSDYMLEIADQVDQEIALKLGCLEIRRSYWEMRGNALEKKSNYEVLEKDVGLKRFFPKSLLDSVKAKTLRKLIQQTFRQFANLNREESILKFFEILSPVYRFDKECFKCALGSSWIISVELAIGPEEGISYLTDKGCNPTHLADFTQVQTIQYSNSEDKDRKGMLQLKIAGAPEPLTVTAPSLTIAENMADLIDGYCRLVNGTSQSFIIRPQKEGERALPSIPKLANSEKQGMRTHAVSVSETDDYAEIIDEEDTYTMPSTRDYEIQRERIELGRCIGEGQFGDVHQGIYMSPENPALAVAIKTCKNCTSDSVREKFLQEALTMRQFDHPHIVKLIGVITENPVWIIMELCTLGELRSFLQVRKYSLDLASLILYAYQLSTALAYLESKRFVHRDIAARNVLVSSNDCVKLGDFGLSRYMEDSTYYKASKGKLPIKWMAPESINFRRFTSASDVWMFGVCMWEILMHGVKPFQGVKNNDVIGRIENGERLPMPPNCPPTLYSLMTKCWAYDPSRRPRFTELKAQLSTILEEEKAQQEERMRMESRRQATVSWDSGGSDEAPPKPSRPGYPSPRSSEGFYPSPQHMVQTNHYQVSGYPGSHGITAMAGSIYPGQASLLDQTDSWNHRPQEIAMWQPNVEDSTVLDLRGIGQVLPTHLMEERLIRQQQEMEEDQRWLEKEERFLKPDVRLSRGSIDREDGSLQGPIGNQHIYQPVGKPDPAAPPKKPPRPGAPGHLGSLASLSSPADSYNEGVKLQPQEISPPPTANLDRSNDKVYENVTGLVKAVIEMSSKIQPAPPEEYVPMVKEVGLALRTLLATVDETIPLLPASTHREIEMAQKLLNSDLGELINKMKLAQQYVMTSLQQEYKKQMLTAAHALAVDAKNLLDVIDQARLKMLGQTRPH
# KLHDC2-WEE1, sequence (P30291 299-569 limits assumed, one chain of several): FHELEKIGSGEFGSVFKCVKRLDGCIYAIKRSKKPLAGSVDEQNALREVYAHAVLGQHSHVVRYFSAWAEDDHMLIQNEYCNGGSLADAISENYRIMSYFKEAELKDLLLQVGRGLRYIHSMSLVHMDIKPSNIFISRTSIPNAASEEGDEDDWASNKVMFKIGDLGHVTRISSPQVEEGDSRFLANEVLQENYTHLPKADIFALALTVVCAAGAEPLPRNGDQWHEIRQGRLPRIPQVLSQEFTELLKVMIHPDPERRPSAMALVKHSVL
# CDK6, sequence (Q00534 whole entry): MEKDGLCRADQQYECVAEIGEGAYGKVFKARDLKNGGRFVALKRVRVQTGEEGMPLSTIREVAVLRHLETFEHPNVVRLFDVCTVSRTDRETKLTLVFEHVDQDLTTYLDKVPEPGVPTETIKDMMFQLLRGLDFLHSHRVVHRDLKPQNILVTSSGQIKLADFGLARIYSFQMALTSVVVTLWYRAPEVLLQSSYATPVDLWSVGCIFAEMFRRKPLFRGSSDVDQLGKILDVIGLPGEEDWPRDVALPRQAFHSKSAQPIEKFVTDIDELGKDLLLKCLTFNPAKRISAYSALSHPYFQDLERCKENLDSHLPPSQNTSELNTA
molecule,measurement,setting,value
"CS(=O)(=O)Nc1cccc(-c2csc3cnc(Nc4ccc(N5CCN(CCCCCOc6cccc7c6C(=O)N(C6CCC(=O)NC6=O)C7=O)CC5)cc4)nc23)c1 (centres unmarked) [DB0614, reference compound]",cytotoxicity,[1],cytotoxic
same,kinase degradation activity compared between compounds,[2],more effective kinase degrader than KYH1872 (26)
"KYH2011 (27): identical to KYH1872 (26) except reversed methionine stereocenter, PPP(D-Met)AGG ({YHJ1039-PEG2′}-PPP[dM]AGG; reading uncertain; also: printed as PPP(D-Met)AGG)",inhibition of cell proliferation (in words),"[3]; MOLM-14 cells, 72 hours",did not cause kinase degradation or inhibit cell proliferation
same,Kd,"[4]; read-out: KLHDC2 binding (KD), TR-FRET, FITC-PPPMAGG probe, His6-GST-KLHDC2",155 nM
KYH1872 (26): two-PEG linker connects YHJ1039 with a seven amino acid SelK peptide (PPPMAGG) ({YHJ1039-two‑PEG linker}-PPPMAGG; reading uncertain),DC50,[5],933 nM
same,DC50,"[6]; read-out: DC50 WEE1, Western blotting, 24 hours",302 nM
same,time at which WEE1 degradation was observable,[6]; time course Western blot,12 h
same,DC50,[7],1000 nM
same,DC50,"[8]; read-out: DC50 CDK4, Western blotting, 24 hours",457 nM
same,time at which CDK4 degradation was observable,[8]; time course Western blot,12 h
same,WEE1 degradation after MLN4924 pretreatment (HiBiT),[9]; [17],prevented WEE1 and CDK4 degradation
same,DC50 WEE1-KD (HiBiT),"[9]; MOLM-14 cells, six hours, n.d. = not determined (no degradation)","1,290 nM"
same,WEE1 and CDK4 RNA levels,[10],not changed
same,effect on cell proliferation with MLN4924 co-treatment,[3]; co-treatment with increasing concentrations of MLN4924,blunted the negative effect
same,EC50,"[3]; read-out: Cell viability (EC50), MOLM-14 cells, 72 hours after treatment",1060 nM
same,"WEE1 engagement, fold less efficient than ZNL-02-096",[11]; MLN4924 pretreated,~ 300 fold
same,CDK4 degradation after MLN4924 pretreatment (HiBiT),[12]; [17],prevented WEE1 and CDK4 degradation
same,Dmax CDK4 (HiBiT),"[12]; maximum total fraction of the target degraded, given as a fraction, MOLM-14 cells, six hours",0.32
same,"kinase degradation (Western blot, in words)",[2]; KYH1872 at 1 and 10 μM,induced the degradation
same,kinase degradation activity compared between compounds,[2],slightly improved degradation activity when compared with KYH1886 (25)
same,DC50,[13],1070 nM
same,induced KLHDC2-WEE1 binding,[14],can induce between KLHDC2-WEE1 binding
same,KLHDC2 binding (in words),"[4]; biochemical binding assay, limit of detection ~2 nM",binds to the KLHDC2 protein; also recorded: tighter than the limit of detection
same,WEE1 and CDK4 degradation in MOLM-14 and MV4-11 cells,[15],displayed WEE1 and CDK4 degradation
"C=CCn1c(=O)c2cnc(Nc3ccc(N4CCN(C)CC4)cc3)nc2n1-c1cccc(C(C)(C)O)n1 [AZD1775, reference compound]",WEE1 target engagement (in words),[11]; YHJ1039 versus AZD1775,comparable
{YHJ1039-two‑PEG linker}-PPPMAGG (reading uncertain) [KYH1872 (26)],Kd,[16],< 2 nM
